The values that follow come from ChEMBL document CHEMBL4725451, “Discovery of Tricyclic Xanthines as Agonists of the Cannabinoid-Activated Orphan G-Protein-Coupled Receptor GPR18” (ACS Med Chem Lett, 2020).

Calls of active or inactive are those of the source. The rule behind the calls is not given here.

Usually EC50 stands for the midpoint of the concentration-response curve. A word on the IC50: it is the concentration that gives 50% inhibition. What is called inhibition is the drop in the measured response relative to a control, in per cent.

Assay [1] has as its target T1, N-arachidonyl glycine receptor (Homo sapiens, UniProt Q14330).
T1 sequence (Q14330 whole entry): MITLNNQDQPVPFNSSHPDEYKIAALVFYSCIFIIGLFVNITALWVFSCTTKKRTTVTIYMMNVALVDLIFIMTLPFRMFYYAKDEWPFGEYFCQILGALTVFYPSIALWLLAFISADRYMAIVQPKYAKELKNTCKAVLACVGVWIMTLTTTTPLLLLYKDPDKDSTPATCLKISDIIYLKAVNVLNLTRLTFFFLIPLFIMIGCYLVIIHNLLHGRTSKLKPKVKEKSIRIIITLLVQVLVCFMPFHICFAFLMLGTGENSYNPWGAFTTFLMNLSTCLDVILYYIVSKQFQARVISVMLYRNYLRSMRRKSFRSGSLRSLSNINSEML
Briefly: Agonist activity at Prolink1-tagged human GPR18 receptor expressed in CHO cells assessed as induction of beta-arrestin recruitment after 90 mins by beta-galactosidase based topcount luminescence analysis. In kind it is cell-based.

Assay [2] has as its target T2, G-protein coupled receptor 55 (Homo sapiens, UniProt Q9Y2T6). Briefly: Agonist activity at Prolink1-tagged human GPR55 receptor expressed in CHO cells assessed as induction of beta-arrestin recruitment after 90 mins by beta-galactosidase based topcount luminescence analysis. In kind it is cell-based.
For assay [3], the target named is T1, N-arachidonyl glycine receptor. In words: Antagonist activity at Prolink1-tagged human GPR18 receptor expressed in CHO cells assessed as inhibition of THC-induced beta arrestin recruitment after 90 mins by beta-galactosidase based topcount luminescence analysis. In kind it is functional, cell-based.
The target in assay [4] is T2, G-protein coupled receptor 55. Briefly: Antagonist activity at Prolink1-tagged human GPR55 receptor expressed in CHO cells assessed as inhibition of lysophosphatidylinositol-induced beta arrestin recruitment after 90 mins by beta-galactosidase based topcount luminescence analysis. It is filed as functional, cell-based. For orientation: Activated receptors often draw arrestin, which recruitment assays turn into a signal.

The target of assay [5] is T3, N-arachidonyl glycine receptor (Homo sapiens) (UniProt Q14330).
T3 sequence (whole entry): T1 sequence (Q14330 whole entry)
In words: Agonist activity at Prolink1-tagged human GPR18 receptor expressed in CHO cells assessed as induction of beta-arrestin recruitment at 10 uM after 90 mins by beta-galactosidase based topcount luminescence analysis relative to control. In kind it is cell-based. In a few lines:
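CHO cells stably expressing human GPR18, β-arrestin enzyme-complementation assay with luminescence read-out. Test compound at 10 μM single concentration; signal normalized to that of 10 μM Δ9-THC.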

Assay [6] has as its target T2, G-protein coupled receptor 55. In words: Agonist activity at Prolink1-tagged human GPR55 receptor expressed in CHO cells assessed as induction of beta-arrestin recruitment at 10 uM after 90 mins by beta-galactosidase based topcount luminescence analysis relative to control. In kind it is cell-based. In a few lines: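 CHO cells stably expressing GPR55, β2-arrestin recruitment detected by enzyme complementation and luminescence. Compounds tested at 10 μM; effect normalized to signal from 1 μM LPI.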

Assay [7] has the same target. In words: Antagonist activity at Prolink1-tagged human GPR55 receptor expressed in CHO cells assessed as inhibition of lysophosphatidylinositol-induced beta arrestin recruitment at 10 uM after 90 mins by beta-galactosidase based topcount luminescence analysis relative to control. In kind it is functional, cell-based. In a few lines:
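GPR55-expressing CHO cells, β-arrestin complementation luminescence. Percent inhibition by test compound at 10 μM of the response to 1 μM LPI.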

The target of assay [8] is T3, N-arachidonyl glycine receptor (Homo sapiens). In words: Agonist activity at Prolink1-tagged human GPR18 receptor expressed in CHO cells assessed as increase in beta-arrestin recruitment at 1 uM in presence of THC at lower concentrations after 90 mins by beta-galactosidase based topcount luminescence analysis. The note with it: filed as agonist. In kind it is cell-based. In a few lines: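 GPR18-CHO β-arrestin recruitment assay. Fixed agonist at 1 μM combined with a THC concentration–response series. Means of three independent experiments in duplicate.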

Assay [9] concerns the target Cannabinoid receptor 1 (Homo sapiens) (UniProt P21554). In words: Displacement of [3H]CP55,940 from human CB1 receptor expressed in CHO cell membranes after 2 hrs by liquid scintillation analysis. In a few lines: (§1)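 CB receptor radioligand binding: test compound at 10 μM single concentration, scored for displacement of a CB-specific radioligand and for any increase in bound radioligand.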
(In general: Loss of bound radioactivity is the signal in a displacement assay; it reports binding, not function.)

Assay [10] has as its target T3, N-arachidonyl glycine receptor (Homo sapiens). In words: Agonist activity at Prolink1-tagged human GPR18 receptor expressed in CHO cells assessed as effect on induction of beta-arrestin recruitment after 90 mins in presence of 3 to 20 uM […] antagonist 2-(3-(6-(4-chlorophenoxy)hexyloxy)benzylidene)-6,7-dihydro-2H-imidazo[2,1-b][1,3]thiazin-3(5H)-one by beta-galactosidase based topcount luminescence analysis. In kind it is cell-based. The note with it: filed as agonist.

The target is the same in assay [11]. In words: Agonist activity at Prolink1-tagged human GPR18 receptor expressed in CHO cells assessed as induction of beta-arrestin recruitment after 90 mins in presence of 10 uM THC by beta-galactosidase based topcount luminescence analysis relative to control. It is filed as cell-based. In a few lines: (§2)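 β-Arrestin recruitment in CHO cells expressing human GPR18. Agonist concentration–response curves recorded in the presence of fixed Δ9-THC (3 μM or 10 μM). Means of three independent experiments, each in duplicate.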

For assay [12] the target is unchanged. In words: Agonist activity at Prolink1-tagged human GPR18 receptor expressed in CHO cells assessed as induction of beta-arrestin recruitment by measuring maximum inhibition of 2-(3-(6-(4-chlorophenoxy)hexyloxy)benzylidene)-6,7-dihydro-2H-imidazo[2,1-b][1,3]thiazin-3(5H)-one at 1 uM after 90 mins by beta-galactosidase based topcount luminescence analysis. In kind it is cell-based. The note with it: filed as agonist. In a few lines:
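Human GPR18 stably expressed in CHO cells, β-arrestin enzyme complementation. Antagonist concentration-inhibition curves run against a fixed 1 μM agonist stimulus. IC50 and maximal inhibition derived from curves; means of three independent experiments, each in duplicate.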

In assay [13] the target is Cannabinoid receptor 2 (Homo sapiens) (UniProt P34972). Briefly: Displacement of [3H]CP55,940 from human CB2 receptor expressed in CHO cell membranes after 2 hrs by liquid scintillation analysis. In a few lines:
as §1

For assay [14], the target named is T3, N-arachidonyl glycine receptor (Homo sapiens). Briefly: Agonist activity at Prolink1-tagged human GPR18 receptor expressed in CHO cells assessed as induction of beta-arrestin recruitment after 90 mins in presence of 3 uM THC by beta-galactosidase based topcount luminescence analysis. It is filed as cell-based. In a few lines:
as §2

T2 sequence (Q9Y2T6 whole entry): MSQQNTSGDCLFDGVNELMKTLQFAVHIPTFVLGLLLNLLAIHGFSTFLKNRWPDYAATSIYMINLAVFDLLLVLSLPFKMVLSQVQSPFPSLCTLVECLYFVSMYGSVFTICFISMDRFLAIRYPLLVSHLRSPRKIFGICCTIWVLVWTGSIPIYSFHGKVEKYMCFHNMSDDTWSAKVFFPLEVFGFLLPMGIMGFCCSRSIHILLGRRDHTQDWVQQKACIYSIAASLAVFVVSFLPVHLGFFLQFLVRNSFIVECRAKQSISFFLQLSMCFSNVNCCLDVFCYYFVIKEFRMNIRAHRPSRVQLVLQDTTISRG
Chain of Cannabinoid receptor 2 (Homo sapiens) (P34972 whole entry): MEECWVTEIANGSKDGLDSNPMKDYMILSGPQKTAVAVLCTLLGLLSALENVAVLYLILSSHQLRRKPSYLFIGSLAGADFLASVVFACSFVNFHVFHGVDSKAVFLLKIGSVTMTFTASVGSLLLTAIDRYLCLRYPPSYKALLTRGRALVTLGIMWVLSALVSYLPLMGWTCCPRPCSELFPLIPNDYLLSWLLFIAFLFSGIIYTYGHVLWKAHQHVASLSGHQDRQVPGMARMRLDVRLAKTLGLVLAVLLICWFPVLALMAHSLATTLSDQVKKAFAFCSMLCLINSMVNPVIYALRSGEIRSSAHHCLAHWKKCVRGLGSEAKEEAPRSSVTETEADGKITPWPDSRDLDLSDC
Chain of Cannabinoid receptor 1 (Homo sapiens) (P21554 whole entry): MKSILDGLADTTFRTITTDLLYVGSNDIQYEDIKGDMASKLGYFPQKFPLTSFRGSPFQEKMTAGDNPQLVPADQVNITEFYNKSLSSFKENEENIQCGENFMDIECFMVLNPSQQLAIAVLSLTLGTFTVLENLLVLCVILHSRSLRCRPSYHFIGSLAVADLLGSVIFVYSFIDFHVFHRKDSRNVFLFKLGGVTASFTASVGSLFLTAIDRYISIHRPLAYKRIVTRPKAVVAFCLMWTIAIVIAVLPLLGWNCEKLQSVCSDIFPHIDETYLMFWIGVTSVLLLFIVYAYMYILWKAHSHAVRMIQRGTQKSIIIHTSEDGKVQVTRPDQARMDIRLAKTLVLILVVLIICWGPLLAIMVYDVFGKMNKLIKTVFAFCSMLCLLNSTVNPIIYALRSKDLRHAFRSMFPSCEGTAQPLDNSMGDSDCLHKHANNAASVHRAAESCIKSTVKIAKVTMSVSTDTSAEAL

Take `Cn1c(=O)c2c(nc3n2CCN3c2ccc(O)cc2)n(C)c1=O`: the concentration for a half-maximal effect (EC50) in [1] and in assay [2] was greater than 10 µM each time. The IC50 in [3] and in assay [4] was greater than 10 µM each time. The figures for the Activity in assay [5] and in assay [6] were 22% and 13%, respectively.

For the compound `COCCN1CCCn2c1nc1c2c(=O)n(C)c(=O)n1C`, the EC50 in assay [1] and in assay [2] was greater than 10 µM throughout. The inhibition in assay [7] was -4%. Moreover, the IC50 in assay [3] and in [4] was greater than 10 µM each time. Also, the Activity in assay [5] (filed as agonist) was 40%; in [6], 18%.

Take `CCCCCN1CCCn2c1nc1c2c(=O)n(C)c(=O)n1C`: the EC50 in assay [1] and in assay [2] was greater than 10 µM each time. The IC50 in assay [3] and in assay [4] was greater than 10 µM each time. The results for the Activity in assay [5] and in [6] were -1% and 10%, respectively.

For `Cn1c(=O)c2c(nc3n2CCCCN3CCc2c[nH]c3ccccc23)n(C)c1=O`, the EC50 in [2] was greater than 10 µM. In addition, the IC50 in assay [4] is greater than 10 µM.

Consider `Cn1c(=O)c2c(nc3n2CCN3CCc2c[nH]c3ccccc23)n(C)c1=O`, for which the EC50 in [2] is greater than 10 µM. For the same compound, the IC50 in assay [4] is greater than 10 µM.

As to `CCCCCc1cc(O)c2c(c1)OC(C)(C)[C@@H]1CCC(C)=C[C@@H]21` [DRONABINOL], the EC50 in assay [2] is greater than 10 µM. The Activity in assay [6] is -4%.

On to `CCCn1c(=O)c2c(nc3n2CCCN3CCc2c[nH]c3ccccc23)n(CCC)c1=O`, for which the EC50 in assay [1] and in assay [2] was greater than 10 µM in each case. Also, in assay [7], the inhibition is -4%. Further, the IC50 in [3] and in [4] was greater than 10 µM throughout. The Activity in assay [5] was -12%.

For the compound `Cn1c(=O)c2c(nc3n2CCCN3CCc2ccc(Cl)cc2)n(C)c1=O`, the EC50 in assay [1] and in assay [2] was greater than 10 µM in each case. The IC50 in [3] and in [4] was greater than 10 µM throughout. In addition, the Activity in assay [5] worked out at 14%; in [6], 10%.

Regarding `CCCCN1CCCn2c1nc1c2c(=O)n(C)c(=O)n1C`, the EC50 in assay [1] and in assay [2] was greater than 10 µM each time. The inhibition in assay [7] came to 34%. Also, the half-maximal inhibitory concentration (IC50) in assay [3] and in [4] was greater than 10 µM in each case. For the same compound, the Activity is 26% in assay [5] and -4% in assay [6].

As to `COc1ccc(CCN2CCCn3c2nc2c3c(=O)n(C)c(=O)n2C)cc1OC`, the EC50 in assay [1] and in assay [2] was greater than 10 µM in each case. Moreover, the inhibition in [7] is 32%. The IC50 in assay [3] and in assay [4] was greater than 10 µM in each case. For the same compound, the Activity was -39% in [5] and 15% in assay [6].

As for `CCN(CC)CCN1CCCn2c1nc1c2c(=O)n(C)c(=O)n1C`, the EC50 in [1] and in assay [2] was greater than 10 µM in each case. Besides, the inhibition in [7] is -3%. Further, the IC50 in assay [3] and in [4] was greater than 10 µM each time. Moreover, the figures for the Activity in assay [5] and in assay [6] were 39% and 4%, respectively.

In the case of `CCN1CCCn2c1nc1c2c(=O)n(C)c(=O)n1C`, the EC50 in assay [1] and in [2] was greater than 10 µM each time. In assay [7], the inhibition was 17%. The IC50 in assay [3] and in assay [4] was greater than 10 µM in each case. In addition, the figures for the Activity in [5] and in assay [6] were 2% and -16%, respectively.

Consider `Cn1c(=O)c2c(nc3n2CCCN3CCc2ccccc2)n(C)c1=O`, for which the EC50 in assay [1] and in [2] was greater than 10 µM throughout. Moreover, in assay [7], the inhibition was -10%. Moreover, the IC50 in assay [3] and in assay [4] was greater than 10 µM throughout. The Activity is 2% in [5] and 16% in [6].

For the compound `Cn1c(=O)c2c(nc3n2CCCN3CCc2c[nH]c3ccccc23)n(C)c1=O`, the outcome in assay [8] and in assay [10] was Active. Besides, the outcome in assay [9], in [13] and in assay [14] was inactive. The values for the EC50 in [1] and in assay [2] were 0.562 µM and greater than 10 µM, respectively. Moreover, the inhibition entry in [11] is “inactive”. Moreover, the inhibition in assay [7] was 20%; in assay [12] it was 65%. Moreover, the IC50 in [4] was greater than 10 µM. Further, the Activity in assay [6] was -5%.

Regarding `C=C(C)[C@@H]1CCC(C)=C[C@H]1c1c(O)cc(O)cc1CCCCC`, the EC50 in [1] and in assay [2] was greater than 10 µM throughout. For the same compound, the inhibition in assay [7] was 33%. For the same compound, the IC50 in assay [3] and in assay [4] was greater than 10 µM in each case. Also, the Activity in assay [6] amounted to 7%.

Consider `CCCCC/C=C\C/C=C\C/C=C\C/C=C\CCCC(=O)NCC(=O)O` [ARACHIDONOYL GLYCINE], for which the EC50 in assay [1] was greater than 10 µM. Also, in [3], the IC50 is greater than 10 µM.

`Cn1c(=O)c2c(nc3n2CCCN3Cc2ccc(Cl)cc2)n(C)c1=O`: the EC50 in assay [1] and in assay [2] was greater than 10 µM in each case. The inhibition in assay [7] is 1%. Further, the half-inhibitory concentration (IC50) in assay [3] and in assay [4] was greater than 10 µM throughout. The figures for the Activity in [5] and in assay [6] were 6% and -9%, respectively.

As to `COc1ccc(CCN2CCCn3c2nc2c3c(=O)n(C)c(=O)n2C)cc1`, the EC50 in assay [1] and in assay [2] was greater than 10 µM each time. The half-maximal inhibitory concentration (IC50) in assay [3] and in assay [4] was greater than 10 µM throughout. For the same compound, the Activity in assay [5] was -2%; in [6], -6%.
